Compound activity from PubChem.
TLR4 MyD88 comp – inhibitors of TLR4-MyD88 association in cells, primary screen, cell-based, HeLa CL3-4, BLA complementation, FRET ratio; HeLa CL3-4 TLR4/MyD88 BLA complementation; AID 861, 2007; 200,000 compounds, 0.18% hits; inhibition, % at 8.4 µM; in the data active = inhibition above about 25%
beta cell repl – inducers of MIN6 beta-cell proliferation, primary screen, ATP luminescence, uHTS; MIN6 cells proliferation, ATPlite luminescence, 48 h; cells starved in 0.2% serum; 100% = growth in 10% serum; 330,000 compounds, 0.29% hits; proliferation, % at 10 µM; AID 2380, 2010;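 active = compounds whose signal lies at least 3.5 SD above the mean of all wells on their plate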
MC4R antag cAMP – MC4R antagonists of cAMP signaling, primary screen, cell-based, TR-FRET, antagonist arm of biased-ligand search. AID 540295, 2011. MC4R-expressing cells, MTII-stimulated cAMP, LANCE TR-FRET. 360,000 compounds, 0.48% hits. inhibition, % at 6.5 µM;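 active = inhibition above its plate's cutoff, the mean of tested wells on that plate plus 3 SD, cut at about 29% in these data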
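Assay system: human MC4R-expressing U2OS cells; reagent: Melanotan II stimulation of cells; dosing: 6.5 µM single dose; timing: compound 30 min, challenge 1 h, detection 1 h; signal: TR-FRET cAMP assay; replicates: one well per compound, no replicates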
NOD2-RIPK2 inh – NOD2-RIPK2 binding disruptors in cells, primary screen, fluorescence, CHO cells, BLA complementation | Receptor-interacting serine/threonine-protein kinase 2 (Homo sapiens), O43353 | 360,000 compounds, 0.38% hits | CCF4 ratio | inhibition, % at 4.98 µM | AID 624267, 2012; in the data active = inhibition above about 21%
MC4R barr agon – MC4R agonists recruiting beta-arrestin, primary screen, cell-based, luminescence, agonist arm of biased-ligand search. Melanocortin receptor 4 (Homo sapiens), P32245. U2OS MC4R beta-arrestin complementation; percent of melanotan II response, DMSO zero. activation, % at 8.9 µM. 360,000 compounds, 0.98% hits;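 active = activation above a per-plate cutoff, the mean activation of sample wells on that plate plus 3 SD, cut at about 8% in these data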
TLR9-MyD88 block – inhibitors of TLR9-MyD88 association in cells, primary screen, cell-based, CHO, BLA complementation, fluorescence | Toll-like receptor 9 (Homo sapiens) + Myeloid differentiation primary response protein … | 340,000 compounds, 0.21% hits | AID 504734, 2011 | inhibition, % at 4.98 µM | CCF4 FRET ratio;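 active = inhibition above the mean over all tested compounds plus 3 SD, cut at about 21% in these data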
TLR9-MyD88 cf – TLR9-MyD88 association inhibitors, retest, confirmation, cell-based, CHO, BLA complementation, fluorescence, triplicate; shares compounds with TLR9-MyD88 block; CCF4 FRET ratio; 680 compounds, 51% hits; inhibition, % at 4.98 µM;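 active = mean inhibition across three repeats above about 21% taken from the earlier screen, limit read from the data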;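 also: blue over green emission ratio reports constitutive TLR9 MyD88 association via BLA complementation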
BLA counter-1 – beta-lactamase reporter inhibitors in CHO cells, artefact control for TLR9-MyD88 binding inhibitor project, cell-based, fluorescence; inhibition, % at 4.98 µM; shares compounds with TLR9-MyD88 block; 680 compounds, 7% hits; AID 540251, 2011; CHO-BLA cells, CCF4 FRET ratio, BLA reporter;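 active = mean inhibition above a 50% cutoff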;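 also: counterscreen of TLR9-MyD88 hits on CMV-driven BLA in CHO-K1 cells; higher means less blue over green ratio so more BLA blockade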
TLR9 CHO tox – CHO cell viability loss – luminescence, single concentration, cytotoxicity control for TLR9-MyD88 binding inhibitor project; shares compounds with TLR9-MyD88 block; TLR9-MyD88 CHO cells cytotoxicity; inhibition, % at 4.98 µM; 680 compounds, 39% hits; in the data active = inhibition above about 11%
NOD2-RIPK2 conf – NOD2-RIPK2 binding disruptors, retest, confirmation, fluorescence, CHO cells, BLA complementation, triplicate. inhibition, % at 4.98 µM. shares compounds with NOD2-RIPK2 inh. CCF4 FRET. 1,200 compounds, 70% hits;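 active = mean inhibition across replicates above a set limit taken from the earlier primary screen, cut at about 21% in these data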
BLA counter-2 – counter-screen for NOD2-RIPK2 interaction inhibitors: BLA reporter | AID 624371 | shares compounds with NOD2-RIPK2 inh | inhibition, % at 4.98 µM | 1,200 compounds, 57% hits | CHO BLA reporter, CCF4 FRET ratio, counterscreen;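 active = mean inhibition above the low-control mean inhibition plus three low-control SD, cut at about 11% in these data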
Of the large screens only hits and unclear results are named; the others gave an inactive call (follow-up assays come after a bar, where shown). The list is not random: actives were taken first. Their share in the collection is about 2.1%.

CCn1c(=O)c([N+](=O)[O-])c(NCC2CCCO2)c2ccccc21 (centres undefined)	none (no result: TLR4 MyD88 comp)
Cc1nn(C2CCS(=O)(=O)C2)c2nc(C3CC3)cc(C(=O)Nc3cccc(C#N)c3)c12 (centres undefined)	none (no result: TLR4 MyD88 comp)
CCN(CC)c1ccc2c(Cl)c(Br)c(=O)oc2c1	TLR4 MyD88 comp 91, NOD2-RIPK2 inh 95, TLR9-MyD88 block 92 | TLR9-MyD88 cf 89 | BLA counter-1 91 | TLR9 CHO tox 52 | NOD2-RIPK2 conf 100 | BLA counter-2 96
O=C(c1ccc(Cl)c([N+](=O)[O-])c1)N(Cc1ccccc1)C1CCS(=O)(=O)C1 (centres undefined)	none
O=C(C(=O)N1CCCN(Cc2ccc(F)cc2)CC1)c1ccccc1	none (no result: TLR4 MyD88 comp, beta cell repl, MC4R antag cAMP, MC4R barr agon, TLR9-MyD88 block)
COc1ccc(CNCCC(c2ccc(OC(C)C)cc2)c2ccccc2OC)cc1OC (centres undefined)	none (no result: TLR4 MyD88 comp)
COc1ccc(/C=C/c2cc(C(=O)O)c3ccccc3n2)cc1	NOD2-RIPK2 inh 48, TLR9-MyD88 block 24 (no result: TLR4 MyD88 comp) | TLR9-MyD88 cf inactive | BLA counter-1 inactive | TLR9 CHO tox 14 | NOD2-RIPK2 conf inactive | BLA counter-2 13
Cc1c(Cl)cccc1NC(=O)NN1CCN(C)CC1	none (no result: TLR4 MyD88 comp)
COc1ccc2nc(C)cc(N/N=C/c3ccc(F)cc3)c2c1	NOD2-RIPK2 inh 49, MC4R barr agon 9.2, TLR9-MyD88 block 23 (no result: TLR4 MyD88 comp) | TLR9-MyD88 cf 26 | BLA counter-1 inactive | TLR9 CHO tox 19 | NOD2-RIPK2 conf 67 | BLA counter-2 68
CSc1nc(N)nc(SCC(=O)OC(C)C)c1C#N	none
O=C(c1cc(C2CCCCN2C(=O)CCCc2ccccc2)on1)N1CCOCC1 (centres undefined)	none (no result: TLR4 MyD88 comp, beta cell repl, TLR9-MyD88 block)
N#Cc1c(-c2ccc(F)cc2)c(-c2ccc(F)cc2)nn(CCO)c1=O	none (no result: TLR4 MyD88 comp, beta cell repl)
CC(=O)Nc1ccc(-c2cc(N)n(-c3ccccc3)n2)cc1	none (no result: TLR4 MyD88 comp)
O=C1CC(Sc2nnnn2-c2ccccc2)C(=O)N1c1cccc(Cl)c1 (centres undefined)	NOD2-RIPK2 inh 57, TLR9-MyD88 block 22 | TLR9-MyD88 cf inactive | BLA counter-1 inactive | TLR9 CHO tox 98 | NOD2-RIPK2 conf 58 | BLA counter-2 12
CC(=O)Nc1cccc(C(=O)/C=C/c2ccc(N(C)C)cc2)c1	NOD2-RIPK2 inh 57, TLR9-MyD88 block 44 | TLR9-MyD88 cf 24 | BLA counter-1 inactive | TLR9 CHO tox inactive | NOD2-RIPK2 conf 51 | BLA counter-2 58
COc1ccc(Nc2oc(-c3ccccc3)nc2C#N)cc1	none
